# Assay outcomes deposited in PubChem by Sanford-Burnham Center for Chemical Genomics.
# Sampled rows, rich in hits. Any-hit rate of the full collection: about 2.5%.
# Diaph act CS – diaphorase activation or chemical reduction counter-screen; Diaphorase/resazurin coupled assay, resorufin fluorescence, 16 min; stronger effect = higher value; 1 = vehicle wells, 0 = NADH-free wells; AID 1229; actives 0.005% (n = 190,000); activation factor at 20 µM;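 active = diaphorase activity raised at least twofold by the compound at 20 µM; inactive = activation factor below 2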
#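 Assay system: bacterial diaphorase enzyme (C. kluyveri) / Input: enzyme 0.07 U/mL final / Medium: 50 mM HEPES pH 7.4 with 4.542 mM MgCl2, 0.005% Tween 20 / Doses: single compound dose of 20 µM, 1% DMSO final / Incubation: 16 min enzyme reaction, ambient temperature / Signal: fluorescence, excitation 544 nm and emission 590 nm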
# PMI act satM6P – PMI (human) activation, high substrate. P34949. coupled PMI enzyme assay, resazurin fluorescence, 20 min; stronger effect = higher value; 1 = untreated enzyme, 0 = substrate-free blank. activation factor at 20 µM. actives 0.34% (n = 190,000). AID 1216;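 active = activation factor of 2 or more at 20 µM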
#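 test system = human PMI in coupled enzyme assay | medium = HEPES-buffered pH 7.4 with magnesium and detergent | also added = 1.0 mM mannose-6-phosphate substrate with 0.22 mM NADP+ | compound = 20 µM single dose | times = 20 min incubation at room temperature | measured by = resorufin fluorescence (Ex 544/Em 590 nm) from resazurin via diaphorase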
# PMI activator – activators of human phosphomannose isomerase | P34949 | purified human PMI, coupled resazurin fluorescence, 20 min; stronger effect = higher value; 1 = vehicle control, 0 substrate-free wells | activation factor at 20 µM | actives 0.005% (n = 190,000);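 active = activation factor of 2 or more at 20 µM, relative to plate controls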
# FLuc inh counter – inhibits firefly luciferase, flagging false hits in luciferase inhibition screens; actives 1.5% (n = 200,000); ATPLite firefly luciferase biochemical luminescence, 10 min; P08659; inhibition, % at 10 µM;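 active = inhibition above about 50% when tested at 10 µM, limit read from the data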
# Target sequence (P08659 whole entry, looked up): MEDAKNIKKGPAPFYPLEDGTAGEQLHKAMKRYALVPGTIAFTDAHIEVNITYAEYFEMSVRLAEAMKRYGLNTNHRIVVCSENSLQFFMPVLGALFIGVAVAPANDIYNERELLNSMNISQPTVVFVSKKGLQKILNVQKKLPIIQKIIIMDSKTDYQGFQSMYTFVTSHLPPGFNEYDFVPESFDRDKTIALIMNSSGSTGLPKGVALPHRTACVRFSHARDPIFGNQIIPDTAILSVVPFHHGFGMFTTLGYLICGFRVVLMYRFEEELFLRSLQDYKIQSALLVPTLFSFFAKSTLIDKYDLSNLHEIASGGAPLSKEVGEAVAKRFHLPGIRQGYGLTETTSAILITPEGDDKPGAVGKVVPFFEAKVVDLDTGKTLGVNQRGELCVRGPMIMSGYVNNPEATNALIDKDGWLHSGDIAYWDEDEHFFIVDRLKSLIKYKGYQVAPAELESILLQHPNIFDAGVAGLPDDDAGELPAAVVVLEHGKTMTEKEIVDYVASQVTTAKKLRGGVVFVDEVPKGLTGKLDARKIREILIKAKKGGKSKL
# FLuc act counter – firefly luciferase counter-screen for stimulation assays. P08659. ATPlite luciferase biochemical, luminescence, 10 min; 0 = ATP-free wells, 1 = DMSO control. activation factor at 10 µM. 200,000 tested, under 10 active;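 active = luciferase activation factor, scaled between plate controls, of at least 2 with compound at 10 µM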
#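 System: cell-free luciferase reagent; medium: PBS as buffer for the ATP substrate; doses: test compounds dosed from 2 mM stocks in 100% DMSO; incubation: 10 min, room temperature; measured by: luminescence from luciferase reaction; read-out: luciferase activation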
# Diaphorase inh – inhibits diaphorase or chemically oxidizes, flagging diaphorase assay artifacts; diaphorase resazurin-to-resorufin fluorescence, NADH, 16 min; bacterial (C. kluyveri) enzyme, not human; inhibition, % at 20 µM; actives 0.69% (n = 190,000);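 active = primary screen inhibition at 20 µM above a set limit, cut at about 50% in these data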
#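 Assay system – diaphorase enzyme from Clostridium kluyveri · Amount – diaphorase 0.14 U/mL (working solution) · Times – reaction incubation of 16 min at room temperature · Controls – No-NADH positive control and DMSO neutral control · Signal – resorufin fluorescence 544/590 nm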
# Hits are given with their value; . = inactive.
SMILES,Diaph act CS,PMI act satM6P,PMI activator,FLuc inh counter,FLuc act counter,Diaphorase inh
O=C1Nc2ccccc2N2CCCC12 (configuration not stated),.,.,.,.,.,60.5
CC(C)C(=O)Nc1ccc(NC(=O)c2cc3ccccc3o2)cc1,.,.,.,.,.,.
COc1ccc(NC(=O)Cn2c(=O)n(CC3CCCO3)c(=O)c3ccccc32)c(OC)c1 (configuration not stated),.,.,.,.,.,.
C/C(=N\NC(=O)c1ccc2c(c1)OCO2)c1ccco1,.,.,.,81.9,.,.
COc1ccc(S(=O)(=O)N(C)CC(=O)Nc2ccc(C)cc2)cc1OC,.,.,.,.,.,65.2
O=C(COC(=O)c1c2c(nc3ccccc13)/C(=C/c1ccco1)CC2)NC1CCCC1,.,.,.,.,.,.
Cn1c(N)c(C(=O)COC(=O)Cn2cc(C(F)(F)F)ccc2=O)c(=O)n(C)c1=O,.,.,.,.,.,.
O=C(CSc1ncnc2c1sc1ccccc12)Nc1ccc(Br)cc1,.,.,.,.,.,.
O=C(CN1N=C(c2ccc(Cl)cc2)CCC1=O)NCc1cccs1,.,.,.,.,.,.
Cc1ccc(C(=O)N/C(=C/c2cccs2)C(=O)NCc2ccco2)cc1,.,.,.,.,.,.
O=C(COC(=O)c1cccnc1Cl)c1ccccc1,.,.,.,59,.,.
COCCn1c(C)cc(C(=O)COC(=O)c2ccc(Br)o2)c1C,.,.,.,80.0,.,.
O=C(NCc1ccccn1)c1cc(-c2ccc(-c3ccccc3)cc2)nc2ccccc12,.,.,.,88,.,.
Fc1ccccc1CNC(=S)Nc1cccc(C(F)(F)F)c1,.,.,.,.,.,.
C=CCn1c(O)c(N=NC(=O)OC(C)(C)C)c2ccccc21,.,.,.,.,.,.
c1ccc(-n2nnc3c(N4CCOCC4)ncnc32)cc1,.,.,.,83.5,.,.
Cc1cc(C)nc(N/N=C/c2ccc(N3CCOCC3)cc2)n1,.,.,.,.,.,.
COc1ccc2c(c1OC)C(=O)N1c3ccccc3SC21 (configuration not stated),.,.,.,53.8,.,.
O=C(/C=C/Sc1ccccc1)c1ccc(Cl)cc1,.,.,.,60.8,.,.
CC(C)(C)OC(=O)N/N=C\c1ccc[nH]1,.,.,.,62.3,.,.
CCC(C)n1c(/C=C/c2ccccc2)nc2ccccc21 (configuration not stated),.,.,.,.,.,.
CC(=O)Nc1cccc(-c2nc3ccc(NC(C)=O)cc3s2)c1,.,.,.,66.0,.,.
CCN(CC)c1ccc(NC(=O)COC(=O)/C=C/c2nc3ccccc3s2)cc1,.,.,.,.,.,.
CCOc1cc2c(C#N)c(N3CCOCC3)nc(N)c2c(N)n1,.,.,.,.,.,64
C/C(=N\Nc1nc2ccccc2[nH]1)c1cc2ccccc2o1,.,.,.,78,.,.
SMILES,Diaph act CS,PMI act satM6P,PMI activator,FLuc inh counter,FLuc act counter,Diaphorase inh
Cc1cccc(-n2nc(C)c3c(C(=O)O)cc(-c4cccs4)nc32)c1,.,.,.,.,.,52
O=C(NC(=S)Nc1nc2ccc(F)cc2s1)c1ccco1,.,.,.,86,.,.
CCC(=O)Nc1cccc(NC(=O)CSc2nnc(-c3ccc(NS(C)(=O)=O)cc3)n2CC)c1,.,.,.,.,.,.
Cc1ccccc1-c1cc(-c2ccccc2O)on1,.,.,.,.,.,.
Cc1ccn(CCC(=O)N2CCCC(CCC(=O)N3CCN(c4ccccn4)CC3)C2)n1 (configuration not stated),.,.,.,.,.,.
CCOc1ccc(N(CC(=O)Nc2nccs2)S(=O)(=O)c2c(C)noc2C)cc1,.,.,.,.,.,.
CC[n+]1c(C)sc2cc(C)ccc21,.,.,.,.,.,54
N/C(=N\OC(=O)CCCc1ccccc1)c1ccccn1,.,.,.,60,.,.
CCn1c(=S)ccc2ccc(OC)cc21,.,2,.,.,.,.
CC(=O)N1CC[n+]2c(-c3ccc(Cl)cc3Cl)csc21,.,.,.,.,.,.
S=C(NCc1ccco1)NCC1CCCO1 (configuration not stated),.,.,.,.,.,.
O=c1cc(-c2ccccc2Cl)oc2cc(O)cc(O)c12,.,.,.,.,.,.
Nc1nn2c(-c3ccccc3)cc(=O)[nH]c2c1N=Nc1ccc(O)cc1,.,.,.,.,.,54
Cc1ccc(S(=O)(=O)N(C)CC(=O)OCC(=O)c2c(N)n(C)c(=O)n(C)c2=O)cc1,.,.,.,.,.,.
O=C(N/N=C/c1ccc(N2CCOCC2)cc1)c1cccs1,.,.,.,52.3,.,.
Brc1ccccc1/C=N/Nc1ccccn1,.,.,.,.,.,.
CC1CCN(c2nc(-c3cccnc3)nc3scc(-c4ccccc4)c23)CC1,.,.,.,.,.,.
Cc1ccc(-c2c3c([nH]c(=S)c2C#N)CCCC3)o1,.,.,.,.,.,51
Cc1ccc(-c2noc(CCC(=O)N3CCCc4ccccc43)n2)cc1,.,.,.,.,.,.
Cc1ccccc1OCc1nnc(SC(C)C(=O)O)n1Cc1ccccc1 (configuration not stated),.,.,.,.,.,.
N/C(=N\OC(=O)c1cccc(F)c1)c1ccccc1,.,.,.,91.1,.,.
CC(=O)c1ccc(NC(=O)CSc2nnc(-c3ccco3)c(-c3ccco3)n2)cc1,.,.,.,.,.,81
CS(=O)(=O)Nc1ccc(C2=NN(S(C)(=O)=O)C(c3ccc4c(c3)OCO4)C2)cc1 (configuration not stated),.,.,.,.,.,.
CCN(CC)C(=O)CSc1nc2c(sc(=S)n2-c2ccccc2)c(=O)[nH]1,.,.,.,.,.,69
O=C(NCCc1ccccc1)C(=O)NCc1ccncc1,.,.,.,50,.,.
SMILES,Diaph act CS,PMI act satM6P,PMI activator,FLuc inh counter,FLuc act counter,Diaphorase inh
CSc1ccccc1-c1nnc(-c2ccc(C)cc2)o1,.,.,.,71,.,.
O=C(OC(C(=O)Nc1cccc(C(F)(F)F)c1)c1ccccc1)C1CCCCC1 (configuration not stated),.,.,.,.,.,.
COc1ccc(CCNC(=O)CC2Nc3ccccc3NC2=O)cc1OC (configuration not stated),.,.,.,.,.,51.6
Cc1cccc(-c2cc(C(=O)NCc3ccccn3)c3ccccc3n2)c1,.,.,.,.,.,.
CCC(C)Sc1cc(C)c(C#N)c2nc3ccccc3n12 (configuration not stated),.,.,.,.,.,51.7
O=C(/C=C/c1ccc([N+](=O)[O-])cc1)NCCN1C(=O)S/C(=C\c2ccc(F)cc2)C1=O,.,.,.,.,.,.
Oc1ccc(-c2cn3c(n2)SCC3)cc1O,.,.,.,.,.,52
CC(=O)NC(=S)Nc1ccc(S(=O)(=O)Nc2nc(C)cc(C)n2)cc1,.,.,.,.,.,.
COc1ccc(-c2nnc3ccc(SCC(=O)Nc4nc5ccc(C)cc5s4)nn23)cc1OC,.,.,.,.,.,.
